Where a SMILES comes first, the peptide text is derived from it. [ ]: non-standard residue; d: D form. The star is where a group is joined. X1 = O=C(O)CN1CCN(CC(=O)O)CCN(CC(=O)NCCN2C(=O)CC(*)C2=O)CCN(CC(=O)O)CC1

Series [1] can be described thus: Biodistribution of ^68Ga-DOTA-RGD in MGC-803 tumor-bearing mice. The format is in vivo. Particulars: BALB/c nude, mouse, tumor (MGC-803 xenograft), iv, 10 MBq, total radioactivity. An outline of the steps: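 Female BALB/c nude mice (4–5 weeks, SPF) bearing s.c. right-shoulder xenografts of 5 × 10^6 MGC-803 cells in PBS; cells grown in DMEM/10% FBS, 37 °C, 5% CO2. Injected 10 MBq radiotracer (740 MBq/μmol), killed at 60 and 180 min. Blocking by co-injection of excess unlabelled thiol peptide (50 mg/kg), 180 min. Ten tissues weighed and gamma-counted, expressed as %ID/g; n = 3.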

The next series deals with inflamed tissue. Description: Biodistribution of ^68Ga-DOTA-BSA in the turpentine oil inflammation model. Conditions: 5–10 MBq, mean ± SD, n = 3. The format is in vivo, mice. The essentials:
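Inflammation induced by s.c. injection of 30 μL turpentine oil into the right thigh of female mice (4–5 weeks old). Radiolabelled albumin tracer (5–10 MBq; 130 MBq/μmol) injected. Mice killed under anaesthesia at 30 and 60 min post-injection. Inflamed tissue and organs collected, weighed, gamma-counted, and expressed as %ID/g. n = 3, mean ± SD.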

Take `N=C(N)NCCC[C@@H]1NC(=O)[C@H](CSC2CC(=O)N(CCNC(=O)CN3CCN(CC(=O)O)CCN(CC(=O)O)CCN(CC(=O)O)CC3)C2=O)NC(=O)[C@H](CCCCN)NC(=O)[C@@H](Cc2ccc(O)cc2)NC(=O)[C@H](CC(=O)O)NC(=O)CNC1=O` (stereo partly shown) [^68Ga-DOTA-RGD, metal not drawn] (cyclo(RGD[dY]KC(X1))): in series [1], the tissue uptake at 1 h was 4.31 ± 0.93 %ID/g and the tissue uptake at 3 h was found to be 8.3 ± 0.92 %ID/g.

For “^68Ga-DOTA-BSA: ^68Ga-labeled DOTA-Mal conjugated to DTT-treated bovine serum albumin (HS-BSA)”, the “uptake in inflammatory tissues” value is 4.32 ± 1.10 % ID/g in the series with inflamed tissue (0.5 h after injection) and 6.50 ± 0.40 % ID/g in the series on inflamed tissue (1 h after injection).

The term tissue uptake denotes the share of the injected amount in each gram of the tissue.
